KCNQ1 act: human KCNQ1 channel potentiation or activation | P51787 | CHO-K1 KCNQ1, thallium flux FluxOR fluorescence; stronger effect = higher value | B-score at 10 µM | 310,000 compounds, 0.35% hits;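 active means fluorescence ratio B-score, a plate-corrected score, at least three library SD, with initial intensity B-score within 5 SD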
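Assay system: CHO-K1 cells stably expressing KCNQ1; Medium: assay buffer with matched DMSO; Also added: K+/Tl+ depolarizing stimulus; Dosing: single dose; Timing: dye 90 min, compound 20 min, room temperature; Measured by: kinetic FluxOR thallium fluorescence, 10-s 1-Hz baseline, 110-s post-stimulus read; Read-out: peak-minus-minimum fluorescence over initial fluorescence, negative-control normalized, B-scored.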
KCC2 mod: KCC2 (human) Cl- transport modulation; AID 1456; Q9H2X9; 190,000 compounds, 2.2% hits; B-score of Tl+ flux slope (higher = more flux/activation; lower = inhibition) at 10 µM; KCC2 cells, thallium flux FluoZin-2 fluorescence;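 active means thallium flux slope and its plate-corrected score both differing from the plate sample mean at a set confidence after two filtering rounds, in either direction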;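 further: slope of fluorescence scaled to starting intensity during 10 to 20 s after thallium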
Target sequence (Q9H2X9 whole entry, looked up): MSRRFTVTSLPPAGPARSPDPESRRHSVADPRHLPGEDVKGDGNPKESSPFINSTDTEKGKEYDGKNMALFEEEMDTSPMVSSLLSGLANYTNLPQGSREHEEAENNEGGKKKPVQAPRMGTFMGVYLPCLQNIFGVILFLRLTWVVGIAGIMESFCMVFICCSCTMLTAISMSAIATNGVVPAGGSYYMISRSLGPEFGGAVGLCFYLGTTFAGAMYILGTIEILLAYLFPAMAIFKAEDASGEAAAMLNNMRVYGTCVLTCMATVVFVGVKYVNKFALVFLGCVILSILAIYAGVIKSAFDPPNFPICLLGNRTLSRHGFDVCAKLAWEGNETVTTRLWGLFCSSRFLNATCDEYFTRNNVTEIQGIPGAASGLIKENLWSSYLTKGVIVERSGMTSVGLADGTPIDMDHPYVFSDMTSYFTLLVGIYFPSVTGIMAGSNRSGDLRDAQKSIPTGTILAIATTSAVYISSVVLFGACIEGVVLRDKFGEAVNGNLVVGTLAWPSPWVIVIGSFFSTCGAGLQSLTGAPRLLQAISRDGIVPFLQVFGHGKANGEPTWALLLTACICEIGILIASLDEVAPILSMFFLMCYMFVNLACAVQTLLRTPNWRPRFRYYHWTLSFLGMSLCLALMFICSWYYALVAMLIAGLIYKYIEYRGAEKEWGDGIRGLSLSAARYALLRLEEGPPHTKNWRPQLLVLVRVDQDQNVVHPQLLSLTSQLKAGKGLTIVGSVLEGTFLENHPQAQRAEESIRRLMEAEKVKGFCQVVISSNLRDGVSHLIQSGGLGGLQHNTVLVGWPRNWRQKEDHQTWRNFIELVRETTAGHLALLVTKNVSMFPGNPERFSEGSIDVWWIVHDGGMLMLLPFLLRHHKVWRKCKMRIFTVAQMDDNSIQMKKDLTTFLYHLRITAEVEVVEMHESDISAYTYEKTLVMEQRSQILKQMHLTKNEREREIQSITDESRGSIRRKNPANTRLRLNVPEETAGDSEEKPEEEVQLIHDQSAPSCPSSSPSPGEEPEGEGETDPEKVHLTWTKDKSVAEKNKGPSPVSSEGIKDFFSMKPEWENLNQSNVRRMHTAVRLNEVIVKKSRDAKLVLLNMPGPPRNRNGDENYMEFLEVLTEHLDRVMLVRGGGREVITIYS
KCNK9 inh: inhibitors of human KCNK9 two-pore domain potassium channel | 310,000 compounds, 1.2% hits | B-score at 10 µM | HEK293 KCNK9, FluxOR thallium flux fluorescence; stronger effect = lower value | Q9NPC2;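 active means ratio B-score over 3 SD below the library mean, with starting fluorescence within 5 SD of its mean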;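 further: negative B-score means less thallium flux so channel inhibition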
KCNK3 inh: human KCNK3 channel inhibition, primary screen; B-score at 10 µM; CHO-KCNK3 thallium flux, FluxOR fluorescence; stronger effect = lower value; 340,000 compounds, 0.84% hits;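 active means B-score under library mean minus 4 SD, starting fluorescence ratio at most library mean plus 5 SD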;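 further: more negative B-score means stronger inhibition of thallium flux through KCNK3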
hERG rescue: shields human hERG channel from block by proarrhythmic agents. CHO-hERG, FluxOR thallium flux, dofetilide IC70 present. 310,000 compounds, 0.51% hits. Q12809. activation (rescue from dofetilide block), less the hit threshold, % at 10 µM;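 active means activation above the mean of controls blocked by dofetilide plus 5 SD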;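 further: thallium influx through hERG after potassium depolarization seen as dye fluorescence rise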
KCNQ1 block: inhibitors of human KCNQ1 potassium channel; CHO-K1 KCNQ1, FluxOR thallium flux fluorescence; stronger effect = higher value; B-score at 10 µM; 310,000 compounds, 1.3% hits; AID 2642;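 active means compounds whose thallium flux B-score, printed positive for inhibition, exceeds three library SD while starting fluorescence stays within three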;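 further: channel opened by potassium depolarization with thallium stimulus after 20 min compound exposure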
* = called active by the depositor; i = inactive; . = no result shown. Sampled rows, rich in hits. Any-hit rate of the full collection: about 4.1%.

SMILES | KCNQ1 act | KCC2 mod | KCNK9 inh | KCNK3 inh | hERG rescue | KCNQ1 block
O=C(COc1ccc2c(c1)OCO2)NC12CC3CC(CC(C3)C1)C2 | i | -1.3 | i | i | -11 | i
CCCCn1c(NC(=O)c2ccccc2Cl)c(C#N)c2nc3ccccc3nc21 | i | 1.2 | i | i | -17 | 10*
CCCN(CC1CC1)C(=S)NC(=O)c1cc(Br)ccc1Cl | . | . | . | i | . | .
Cc1ccc(S(=O)(=O)N2CCCCC2)cc1NC(=O)COC(=O)C1(C)CC1(Cl)Cl (centres undefined) | . | . | . | i | . | .
O=C(Cc1csc(Nc2nc(=S)[nH]c3ccccc23)n1)NCc1ccccc1Cl | i | 2 | i | i | -2 | i
COC(=O)C1=NN(C(=O)c2ccc(C)cc2)C(O)(c2ccc(Cl)cc2)C1 (centres undefined) | 37* | . | i | . | 50* | i
COc1ccc(OC)c2cc3ccccc3cc12 | . | . | . | -12* | . | .
O=C(NC(=S)Nc1nc2c(s1)CCCC2)c1ccc(C(=O)c2ccccc2)cc1 | 9* | 23* | i | i | 14* | i
Cc1ccc(NS(=O)(=O)c2cc([N+](=O)[O-])ccc2NNC(=S)Nc2cccc(Cl)c2)c(C)c1 | i | -1.6 | i | i | -17 | 6*
CC(C)CN(C(=O)C(C)N1C(=O)c2ccccc2C1=O)c1c(N)n(Cc2ccccc2)c(=O)[nH]c1=O (centres undefined) | i | . | i | i | -15 | i
COc1ccc(Cl)cc1NS(=O)(=O)N1CCOCC1 | i | . | i | i | -8 | i
Cc1noc(C)c1C(=O)N(CC(=O)Nc1ccc(Cl)c(C(F)(F)F)c1)Cc1ccco1 | . | . | . | i | . | .
CCN1CCN(c2ccc(S(=O)(=O)N3CCCCC3)cc2NC(=O)CC(C)c2ccccc2)CC1 (centres undefined) | i | . | i | i | -18 | i
COC(=O)C1=C(C(=O)OC)[C@@H]2N(Cc3ccccc3)c3ccccc3[C@@]23C[C@@H](C(=O)OC)N(C(=O)CC(C)C)C3=N1 | i | -1.4 | -7.9* | i | -4 | i
Cc1ccc(CN2CCSc3ccc(C(=O)NCc4ccco4)cc32)cc1 | i | -1.1 | -7.1* | i | -10 | i
CCCOc1ccc(NC(=O)CC2C(=O)N(CC)C(=S)N2CCCN2CCN(Cc3ccccc3)CC2)cc1 (centres undefined) | i | -0.6 | i | i | -22 | i
COc1cccc(NC(=O)CN(C)C(=O)COc2ccccc2Cc2ccccc2)c1 | . | . | . | i | . | .
Cc1nn(-c2ccccc2)c(Cl)c1C(=O)NCCCCNC(=O)c1c(C)nn(-c2ccccc2)c1Cl | i | -1.3 | i | i | -10 | i
Cc1ccc2nc(SC(C)C(=O)NCc3ccc4c(c3)OCO4)[nH]c2c1 (centres undefined) | i | -0.25 | i | i | 19* | i
Cc1cc(N(C)C)ccc1[N+](=O)[O-] | i | -2.4 | i | i | 4.7* | i
O=C(COC(=O)c1ccccc1)c1ccc(Br)cc1 | i | -0.0071 | -6.8* | i | -4 | i
COc1cc(/C=C2/C(=O)N(c3ccc(Br)cc3)N=C2C)cc(OC)c1OC | i | . | i | i | -8 | 8*
COc1ccc(C2C(C(C)=O)=C(Nc3ccccc3)CC(C)(O)C2C(C)=O)cc1OC (centres undefined) | i | 0.88 | i | i | 3 | i
CC1CCc2c(sc3nc(C4CC4)nc(N4CCN(C(=O)c5ccco5)CC4)c23)C1 (centres undefined) | i | -0.13 | i | i | 3 | 6*
CCOC(=O)c1cn2nc(SCc3ccccc3)nc2nc1C | i | . | i | i | -7 | i
SMILES | KCNQ1 act | KCC2 mod | KCNK9 inh | KCNK3 inh | hERG rescue | KCNQ1 block
COc1ccc(CNCCC(c2ccc(F)cc2)c2ccc(OC)cc2)cc1 (centres undefined) | i | -0.23 | i | i | -22 | 7*
COc1ccc(CN2[C@@H](CC(=O)O)c3cc(C(F)(F)F)ccc3S2(=O)=O)cc1 | i | . | i | i | 6.4* | i
Cc1cccn(Cc2c(F)cccc2Cl)c1=O | i | 0.052 | i | i | -4 | i
COc1ccc(C2=NS(=O)(=O)N(C)C(C(=O)Nc3ccc4c(c3)OCO4)=C2)cc1OC | i | . | i | i | -7 | i
O=C(c1ccc([N+](=O)[O-])cc1)N1CCC(Cc2ccccc2)CC1 | i | -1.1 | -7.4* | i | -10 | i
O=C(Cn1c(=O)[nH]c2ccsc2c1=O)NC1CCCCCC1 | i | -4.7* | i | i | -13 | i
COc1ccc2nc(N=Nc3ccc(O)c4ccccc34)sc2c1 | 18* | 18* | i | i | 11* | i
CC(C)CC(c1nnnn1C1CCCCC1)N1CCN(c2ncccn2)CC1 (centres undefined) | i | 0.64 | i | i | -11 | i
Cc1c(C(=O)Nc2ccc(F)c(F)c2)oc2ccc(S(=O)(=O)N3CCCCC3)cc12 | i | -1.3 | i | -10* | -4 | i
CCOC(=O)c1cc(CC)sc1NC(=O)CN1CCN(C(=O)c2ccco2)CC1 | 23* | . | i | i | -32 | i
CN(C)S(=O)(=O)c1ccc(Cl)c(NC(=O)COC(=O)CCC2CCCCC2)c1 | . | . | . | i | . | .
CCOC(=O)c1sc(NC(=O)c2cc(-c3ccc(C)cc3)nc3ccccc23)c(C#N)c1C | i | -1.6 | i | i | -19 | 7*
CCCCOc1ccc(Nc2nc(C)cc(C)c2C#N)cc1 | i | 0.72 | i | i | 5.0* | i
O=C(NC1CCCC1)c1ccc2c(c1)N(Cc1ccccc1)CCS2 | i | . | i | i | -2 | i
CN1C[C@@H]2[C@@H]3C(=O)N(C)C(=O)[C@@H]3[C@](C)(C1=O)N2C(=O)c1ccc(Cl)cc1 | . | . | . | i | . | .
CC(=O)c1ccc(S(=O)(=O)NCCC(=O)OCC(=O)N2CCCC2=O)cc1 | i | . | i | i | -11 | i
COc1ccc(CC(=O)Oc2ccc(F)cc2)cc1 | i | . | i | i | -1 | i
COc1ccc(NC(=O)COc2cccc3c2CCN(C)C3=O)c(OC)c1 | i | . | i | i | -10 | i
O=C(CN1C(=O)NC2(CCCC2)C1=O)Nc1cc(S(=O)(=O)N2CCCCC2)ccc1Cl | . | . | . | i | . | .
Cc1ccc(OCC(=O)NNC(=S)NC(=O)c2ccc(Br)o2)c(C)c1 | 69* | . | i | i | -9 | i
COc1ccc(/C=N/NC(=S)Nc2cc(C(F)(F)F)ccc2Cl)cc1 | i | 0.17 | i | i | -6 | i
CCC(=NN=C(CC)c1ccccc1O)c1ccccc1O | . | . | . | -9.9* | . | .
O=C(C[n+]1cc(-c2ccc(Cl)cc2)n2c1CCCCC2)c1ccccc1 | i | 1 | i | i | -11 | i
CC(=O)N(C1=C(N)C(=O)c2ccccc2C1=O)C(C)C | i | 0.24 | i | i | 6.3* | i
